Our source for the IC50 values is ChEMBL document CHEMBL1221342, “Synthesis and in vitro antitumor activity of new 4,5-dihydropyrazole derivatives” (Bioorg Med Chem, 2010).

One assay relates to NCI-H460. The experiment in a line: Cytotoxicity against human NCI-H460 cells after 72 hrs by SRB assay. The settings on record: NCI-H460, 72 h. The assay is classed as functional, cell-based. Summed up:
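NCI-H460 (ATCC) cells seeded in 96-well plates in growth medium. Scalar drug concentrations added 24 h after plating, then 72 h exposure. Surviving cells stained with sulforhodamine B, OD read at 570 nm. IC50 (50% growth inhibition) fitted from dose–response curves. Mean ± SE of at least three independent experiments.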
Consider `COc1cc(C2CC(c3ccc(Cl)cc3)=NN2C(C)=O)cc(OC)c1OC` (centres undefined), for which the IC50 is 11.9 µM.

As to `CCN(CC)c1ccc(C2=NN(C(=O)COC(C)=O)C(c3cc(OC)c(OC)c(OC)c3)C2)cc1` (centres undefined), half-maximal inhibition (IC50) was put at 5 µM.

The molecule `COc1cc(C2CC(c3ccc(N(C)C)cc3)=NN2C(=O)CO)cc(OC)c1OC` (centres undefined) returned an IC50 of 1.3 µM.

`COc1ccc(C2=NN(C(C)=O)C(c3cc(OC)c(OC)c(OC)c3)C2)cc1` (centres undefined) displayed an IC50 greater than 20 µM.

As for `COc1cc(C2CC(c3cccc(N)c3)=NN2C(C)=O)cc(OC)c1OC` (centres undefined), inhibition was half-maximal at 0.74 µM (IC50). This counts as sub-micromolar.

`COc1ccc(C2=NNC(c3cc(OC)c(OC)c(OC)c3)C2)cc1` (centres undefined): the IC50 is greater than 20 µM.

As to `COc1cc(C2CC(c3ccc(F)cc3)=NN2)cc(OC)c1OC` (centres undefined), the half-inhibitory concentration (IC50) was greater than 20 µM.

`COc1cc(C2CC(c3cccc(Br)c3)=NN2C(=O)COC(C)=O)cc(OC)c1OC` (centres undefined) came in with an IC50 greater than 20 µM.

For `COc1cc(C2=NNC(c3cc(OC)c(OC)c(OC)c3)C2)ccc1O` (centres undefined), the half-maximal inhibitory concentration (IC50) was greater than 20 µM.

With `COc1cc(C2CC(c3ccc(SC)cc3)=NN2C(C)=O)cc(OC)c1OC` (centres undefined), the IC50 is 8 µM.

`COc1cc(C2=NN(C(C)=O)C(c3ccc(N(C)C)cc3)C2)cc(OC)c1OC` (centres undefined): the IC50 is greater than 20 µM.

`CCN(CC)c1ccc(C2=NNC(c3cc(OC)c(OC)c(OC)c3)C2)cc1` (centres undefined) displayed a half-maximal inhibitory concentration (IC50) greater than 20 µM.

Turning to `COc1cc(C2CC(c3ccc(Br)cc3)=NN2C(C)=O)cc(OC)c1OC` (centres undefined), the IC50 was 6 µM.

Regarding `COc1cccc(C2=NN(C(C)=O)C(c3cc(OC)c(OC)c(OC)c3)C2)c1` (centres undefined), the concentration for half-maximal inhibition (IC50) was greater than 20 µM.

For the molecule `COc1cccc(C2CC(c3cc(OC)c(OC)c(OC)c3)=NN2C(C)=O)c1` (centres undefined), the half-inhibitory concentration (IC50) is greater than 20 µM.

`COc1cc(C2CC(c3cccc(O)c3)=NN2)cc(OC)c1OC` (centres undefined) had an IC50 greater than 20 µM.

In turn, `COc1cc(C2CC(c3cccc(Br)c3)=NN2)cc(OC)c1OC` (centres undefined) returned a half-maximal inhibitory concentration (IC50) greater than 20 µM.

Turning to `COc1cc(C2CC(c3ccc(N(C)C)cc3)=NN2)cc(OC)c1OC` (centres undefined), the 50% inhibitory concentration (IC50) was greater than 20 µM.

`COc1cc(C2CC(c3cccc(Br)c3)=NN2C(=O)CO)cc(OC)c1OC` (centres undefined) had an IC50 of 1.1 µM.

Molecule `COc1ccc(C2CC(c3cc(OC)c(OC)c(OC)c3)=NN2C(C)=O)cc1` (centres undefined) showed a concentration for half-maximal inhibition (IC50) greater than 20 µM.

The molecule `COc1cccc(C2CC(c3cc(OC)c(OC)c(OC)c3)=NN2)c1` (centres undefined) gave an IC50 of 11.6 µM. That is a double-digit micromolar value.

`CCN(CC)c1ccc(C2CC(c3cc(OC)c(OC)c(OC)c3)=NN2C(C)=O)cc1` (centres undefined): half-maximal inhibition (IC50) required 13.8 µM.

For the molecule `COc1cc(C2CC(c3ccc(SC)cc3)=NN2)cc(OC)c1OC` (centres undefined), the IC50 was greater than 20 µM.

Molecule `COc1cc(C2CC(c3ccc(Br)cc3)=NN2)cc(OC)c1OC` (centres undefined) displayed an IC50 greater than 20 µM.

Molecule `COc1cc(C2CC(c3ccc(N(C)C)cc3)=NN2C(=O)COC(C)=O)cc(OC)c1OC` (centres undefined) gave an IC50 greater than 20 µM.

On to `COc1cc(C2=NN(C(=O)COC(C)=O)C(c3cc(OC)c(OC)c(OC)c3)C2)ccc1O` (centres undefined), for which half-maximal inhibition (IC50) required 4.5 µM.

In turn, `COc1cc(C2CC(c3ccc(C)cc3)=NN2C(=O)COC(C)=O)cc(OC)c1OC` (centres undefined) registered an IC50 of 3.3 µM.

Turning to `COc1cc(C2=NN(C(C)=O)C(c3cccc(O)c3)C2)cc(OC)c1OC` (centres undefined), the IC50 is greater than 20 µM.

Molecule `COc1cc(C2CC(c3ccc(C)cc3)=NN2C(C)=O)cc(OC)c1OC` (centres undefined) had a 50% inhibitory concentration (IC50) of 1.3 µM. That is a single-digit micromolar value.

Turning to `COc1cc(C2CC(c3ccc(C)cc3)=NN2C(=O)CO)cc(OC)c1OC` (centres undefined), the IC50 amounted to 0.69 µM. Against the preceding molecule, the IC50 is about 1.9-fold lower.

`COc1cc(C2CC(c3ccc(F)cc3)=NN2C(C)=O)cc(OC)c1OC` (centres undefined): it took 12 µM to reach half-maximal inhibition (IC50).

With `COc1cccc(C2=NNC(c3cc(OC)c(OC)c(OC)c3)C2)c1` (centres undefined), the IC50 is greater than 20 µM.

Regarding `CCN(CC)c1ccc(C2=NN(C(=O)CO)C(c3cc(OC)c(OC)c(OC)c3)C2)cc1` (centres undefined), half-maximal inhibition (IC50) required 0.95 µM.

With `COc1cc(C2CC(c3ccc(N)cc3)=NN2C(C)=O)cc(OC)c1OC` (centres undefined), half-maximal inhibition (IC50) required 2.6 µM. Against the preceding molecule, the IC50 is about 2.7-fold higher.

Consider `COc1cc(C2=NN(C(=O)CO)C(c3cc(OC)c(OC)c(OC)c3)C2)ccc1O` (centres undefined), for which the half-maximal inhibitory concentration (IC50) came to 1.85 µM.

As to `COc1cc(C2CC(c3ccc(C)cc3)=NN2)cc(OC)c1OC` (centres undefined), the half-inhibitory concentration (IC50) was greater than 20 µM.

Consider `COc1cc(C2=NNC(c3cccc(O)c3)C2)cc(OC)c1OC` (centres undefined), for which the IC50 is greater than 20 µM.

Test system in a further assay: not listed separately
The experiment in a line: Inhibition of tubulin polymerization.
Conditions: not given
A digest of the protocol: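 Tubulin (3 mg/mL HTS) in G-PEM buffer plus 5% glycerol, prepared at 4 °C, incubated at 37 °C with or without compound. Polymerization followed by A340 over 60 min. Polymer taken as the AUC, with untreated control AUC set to 100%. IC50 derived by non-linear regression.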
Take `COc1cc(C2CC(c3cccc(N)c3)=NN2C(C)=O)cc(OC)c1OC` (centres undefined): the IC50 was greater than 10 µM.

As to `CCN(CC)c1ccc(C2=NNC(c3cc(OC)c(OC)c(OC)c3)C2)cc1` (centres undefined), the IC50 is greater than 10 µM.

For `COc1cc(C2CC(c3ccc(C)cc3)=NN2C(C)=O)cc(OC)c1OC` (centres undefined), the IC50 is greater than 10 µM.

For the molecule `COc1cc(C2CC(c3ccc(C)cc3)=NN2C(=O)CO)cc(OC)c1OC` (centres undefined), the half-inhibitory concentration (IC50) stood at 7.72 µM.

Consider `CCN(CC)c1ccc(C2=NN(C(=O)CO)C(c3cc(OC)c(OC)c(OC)c3)C2)cc1` (centres undefined), for which the IC50 stood at 6.14 µM.

`COc1cc(C2CC(c3ccc(N)cc3)=NN2C(C)=O)cc(OC)c1OC` (centres undefined) registered an IC50 of 10 µM.

With `COc1cc(C2CC(c3ccc(C)cc3)=NN2)cc(OC)c1OC` (centres undefined), the IC50 was greater than 10 µM.
